Measured values: ChEMBL document CHEMBL4152257, “Discovery of novel β-carboline/acylhydrazone hybrids as potent antitumor agents and overcome drug resistance” (Eur J Med Chem, 2018)

Assays:
A549 = assay: Antiproliferative activity against human A549 cells after 48 to 72 hrs by MTT assay; type: functional, cell-based
How it was run: (§1)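 Cells in log phase seeded and allowed to adhere, then exposed to graded compound concentrations for 48 h or 72 h; MTT added for a further 2-3 h, formazan dissolved in DMSO. IC50 taken from dose-response curves; mean ± SD of at least three independent experiments.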

NCI/ADR-RES [1] = assay: Induction of apoptosis in human MCF7/ADR cells assessed as necrotic cells at 30 uM after 48 hrs by annexin V-FITC/PI dual staining based flow cytometry (reference value: 2.43%); type: functional
NCI/ADR-RES [2] = assay: Induction of apoptosis in human MCF7/ADR cells assessed as viable cells at 30 uM after 48 hrs by annexin V-FITC/PI dual staining based flow cytometry (reference value: 89.8%); type: functional; conditions: read-out: Activity
MCF7 [3] = assay: Induction of apoptosis in human MCF7 cells assessed as viable cells at 100 uM after 48 hrs by annexin V-FITC/PI dual staining based flow cytometry (reference value: 77.8%); type: functional; conditions: MCF7, 48 h, read-out: Activity
MCF7 [4] = assay: Cell cycle arrest in human MCF7 cells assessed as accumulation at S phase at 10 uM after 18 hrs by propidium iodide staining based flow cytometry (reference value: 44.80%); type: functional
HUVEC = assay: Antiproliferative activity against HUVEC after 48 to 72 hrs by MTT assay; type: cell-based; conditions: Homo sapiens; how it was run: as §1
A549/TR = assay: Antiproliferative activity against human A549/TR cells after 48 to 72 hrs by MTT assay; type: functional, cell-based; how it was run: as §1
MCF7 [5] = assay: Induction of apoptosis in human MCF7 cells assessed as late apoptotic cells at 3 uM after 48 hrs by annexin V-FITC/PI dual staining based flow cytometry (reference value: 11.1%); type: functional
NCI/ADR-RES [6] = assay: Antiproliferative activity against human MCF7/ADR cells after 48 to 72 hrs by MTT assay; type: functional, cell-based; how it was run: as §1
MCF7 [7] = assay: Induction of apoptosis in human MCF7 cells assessed as late apoptotic cells at 30 uM after 48 hrs by annexin V-FITC/PI dual staining based flow cytometry (reference value: 11.1%); type: functional
NCI/ADR-RES [8] = assay: Induction of apoptosis in human MCF7/ADR cells assessed as early apoptotic cells at 10 uM after 48 hrs by annexin V-FITC/PI dual staining based flow cytometry (reference value: 2.72%); type: functional
MCF7 [9] = assay: Induction of apoptosis in human MCF7 cells assessed as early apoptotic cells at 30 uM after 48 hrs by annexin V-FITC/PI dual staining based flow cytometry (reference value: 11%); type: functional
MCF7 [10] = assay: Cell cycle arrest in human MCF7 cells assessed as accumulation at G2/M phase at 10 uM after 18 hrs by propidium iodide staining based flow cytometry (reference value: 9.98%); type: functional
NCI-H460 = assay: Antiproliferative activity against human H460 cells at 1 uM after 48 to 72 hrs by MTT assay relative to control; type: functional
How it was run: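 Single-concentration screen in the MTT proliferation assay: log-phase cells seeded and allowed to adhere, exposed to compound at 1 µM for 48 h or 72 h, MTT added for 2-3 h, formazan dissolved in DMSO; percent inhibition versus control.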

MCF7 [11] = assay: Induction of apoptosis in human MCF7 cells assessed as late apoptotic cells at 10 uM after 48 hrs by annexin V-FITC/PI dual staining based flow cytometry (reference value: 11.1%); type: functional
Mus musculus = assay: Toxicity in athymic nude Balb/C mouse xenografted with human H460 cells assessed as body weight loss at 100 mg/kg, po administered 3 times per week measured every 2 days; type: organism-based; conditions: in vivo, 48 h
How it was run: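 Nude mice, 5-to-6-week-old females, given 5 × 10^6 H460 cells sc in right flank in HBSS; at 100 mm3 tumour volume randomized, 6 per group. Vehicle; oral 100 mg/kg three times weekly; or ip 30 mg/kg once weekly. Toxicity signs and mortality observed daily; body weight measured every 2 days.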

[12] = Resistance index, ratio of IC50 for human MCF7/ADR cells to IC50 for human MCF7 cells; type: functional
MCF7 [13] = assay: Cell cycle arrest in human MCF7 cells assessed as accumulation at S phase at 100 uM after 18 hrs by propidium iodide staining based flow cytometry (reference value: 44.80%); type: functional
MCF7 [14] = assay: Cell cycle arrest in human MCF7 cells assessed as accumulation at G0/G1 phase at 3 uM after 18 hrs by propidium iodide staining based flow cytometry (reference value: 45.22%); type: functional
NCI/ADR-RES [15] = assay: Induction of apoptosis in human MCF7/ADR cells assessed as viable cells at 100 uM after 48 hrs by annexin V-FITC/PI dual staining based flow cytometry (reference value: 89.8%); type: functional; conditions: read-out: Activity
A2780S = assay: Antiproliferative activity against human A2780S cells after 48 to 72 hrs by MTT assay; type: functional, cell-based; how it was run: as §1
[16] = Resistance index, ratio of IC50 for human A549/TR cells to IC50 for human A549 cells; type: functional
MCF7 [17] = assay: Cell cycle arrest in human MCF7 cells assessed as accumulation at S phase at 3 uM after 18 hrs by propidium iodide staining based flow cytometry (reference value: 44.80%); type: functional
Raji = assay: Antiproliferative activity against human Raji cells after 48 to 72 hrs by MTT assay; type: functional, cell-based; how it was run: as §1
NCI/ADR-RES [18] = assay: Induction of apoptosis in human MCF7/ADR cells assessed as late apoptotic cells at 30 uM after 48 hrs by annexin V-FITC/PI dual staining based flow cytometry (reference value: 5.02%); type: functional
MCF7 [19] = assay: Induction of apoptosis in human MCF7 cells assessed as viable cells at 10 uM after 48 hrs by annexin V-FITC/PI dual staining based flow cytometry (reference value: 77.8%); type: functional; conditions: MCF7, 48 h, read-out: Activity
MCF7 [20] = assay: Induction of apoptosis in human MCF7 cells assessed as necrotic cells at 3 uM after 48 hrs by annexin V-FITC/PI dual staining based flow cytometry (reference value: 0.16%); type: functional
NCI/ADR-RES [21] = assay: Induction of apoptosis in human MCF7/ADR cells assessed as viable cells at 10 uM after 48 hrs by annexin V-FITC/PI dual staining based flow cytometry (reference value: 89.8%); type: functional; conditions: read-out: Activity
MCF7 [22] = assay: Cell cycle arrest in human MCF7 cells assessed as accumulation at G0/G1 phase at 10 uM after 18 hrs by propidium iodide staining based flow cytometry (reference value: 45.22%); type: functional
NCI/ADR-RES [23] = assay: Induction of apoptosis in human MCF7/ADR cells assessed as late apoptotic cells at 100 uM after 48 hrs by annexin V-FITC/PI dual staining based flow cytometry (reference value: 5.02%); type: functional
[24] = Selectivity ratio of IC50 for HUVEC to IC50 for human A2780S cells; type: toxicity; conditions: HUVEC versus A2780S cells
NCI/ADR-RES [25] = assay: Induction of apoptosis in human MCF7/ADR cells assessed as late apoptotic cells at 3 uM after 48 hrs by annexin V-FITC/PI dual staining based flow cytometry (reference value: 5.02%); type: functional
NCI/ADR-RES [26] = assay: Induction of apoptosis in human MCF7/ADR cells assessed as early apoptotic cells at 3 uM after 48 hrs by annexin V-FITC/PI dual staining based flow cytometry (reference value: 2.72%); type: functional
MCF7 [27] = assay: Induction of apoptosis in human MCF7 cells assessed as necrotic cells at 30 uM after 48 hrs by annexin V-FITC/PI dual staining based flow cytometry (reference value: 0.16%); type: functional

IC50 (A549): 1370 nM
IC50 (A549/TR): 3130 nM
IC50 (A2780S): 3020 nM
IC50 (Raji): 1060 to 1200 nM
Structure (SMILES): N#Cc1ccc(COc2cccc(/C=N/NC(=O)c3cc4c(cn3)[nH]c3ccccc34)c2)cc1
Activity (NCI/ADR-RES [1]): 8.52%
viability at 30 µM (NCI/ADR-RES [2]): 64.8%
viability at 100 µM (MCF7 [3]): 47.2%
Activity (MCF7 [4]): 56.38%
IC50 (HUVEC): 88600 nM
Activity (MCF7 [5]): 17.6%
IC50 (NCI/ADR-RES [6]): 982 nM
Activity (MCF7 [7]): 28.8%
Activity (NCI/ADR-RES [8]): 4.38%
Activity (MCF7 [9]): 19.4%
Activity (MCF7 [10]): 7.57%
inhibition at 1 µM (NCI-H460): 51%
Activity (MCF7 [11]): 20.1%
Activity (Mus musculus): < 5%
Ratio IC50 [12]: 1.06
Activity (MCF7 [13]): 53.88%
Activity (MCF7 [14]): 34.57%
viability at 100 µM (NCI/ADR-RES [15]): 53.5%
Ratio IC50 [16]: 2.28
Activity (MCF7 [17]): 56.12%
Activity (NCI/ADR-RES [18]): 21.9%
viability at 10 µM (MCF7 [19]): 66.6%
Activity (MCF7 [20]): 0.26%
viability at 10 µM (NCI/ADR-RES [21]): 70.1%
Activity (MCF7 [22]): 36.05%
Activity (NCI/ADR-RES [23]): 30.2%
selectivity ratio [24]: 29.3
Activity (NCI/ADR-RES [25]): 7.2%
Activity (NCI/ADR-RES [26]): 2.44%
Activity (MCF7 [27]): 0.93%
